Consider 49 sequences from the EternaBench riboswitch data.

This series concerns MS2 coat protein. Kind of series: apparent Kd, MS2 coat protein; higher = weaker binding; RNA-MaP array; FMN 200 µM where present. The method in brief: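 Apparent Kd: the median of filtered binding-curve fits from single clusters. Designs were transcribed on Illumina sequencing-chip clusters by stalled E. coli RNA polymerase and titrated with SNAP-549-labelled MS2 coat protein from 0.7 or 1.5 nM, doubling to 3 µM, in 100 mM Tris-HCl pH 7.5, 80 mM KCl, 4 mM MgCl2, BSA, DTT, yeast tRNA and Tween-20. Each series ran without and then with constant ligand, and green signal was normalised to red-channel RNA signal and control-cluster median Fmax.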

The mark [1] stands for this setting: designed as: ON switch for flavin mononucleotide, no ligand.
Where [2] appears, read: ligand present: flavin mononucleotide, designed as: ON switch for flavin mononucleotide.
Setting [3] is: designed as: OFF switch for flavin mononucleotide, no ligand.
[4] abbreviates: ligand present: flavin mononucleotide, designed as: OFF switch for flavin mononucleotide.

Take “UUACUCAUGUAAGGAUAUGCAGCCGUUUCGGUUGCAGAAGGUACUAUAAUACAUGAGGAUCACCCAUGUCUUUUUAAUUUUUAC”: the “apparent Kd” value is, setting by setting: under setting [1], 67.9 nM; under setting [2], 31.2 nM.
Regarding “GAGUGACAUGAGGAUCACCCAUGUAAGGAUAUACGGUUGGUAGAGAGAGGGCUAAAGGGUAGAAGGUACGAAGG”, the “apparent Kd” value stood at 76.7 nM under setting [3] and 48.7 nM under setting [4].
Taken in the same sequence, the figures for “GGGCUGUCAGGAUAUCUCGGGCUCGGGUAAACUCGGGCUCGGGAGAAGGGACAUGAGGAUCACCCAUGUGGCUC” were 42.1 nM and 51.5 nM.
Turning to “UAAAAGUCAGGAUAUGCGAAGGCGUCUGAUAGACGAGGCUAGCAGAAGGGACAUGAGGAUCACCCAUGUGAAAU”, the “apparent Kd” value runs as follows: under setting [3], 51.8 nM; under setting [4], 138 nM.
On to “UCAUAUAUACAAGGAUAUCAAUGAUUUGUAGAUCCUACAUGAGGAUCACCCAUGUUUUUAUAUUUUGAGAAGGUGUAGUGUCUU”, for which the “apparent Kd” value under setting [1] amounted to 178 nM and the “apparent Kd” value under setting [2] was 352 nM.
On to “AAUUAUAGGUAGAAGGUACUGUAUUAUGUGUUGUAAGGAUAUACUAUAUUAUUAGUUCUCAAGUUACAUGAGGAUCACCCAUGU”, for which the “apparent Kd” value worked out at 10.3 nM under setting [1] and 8.02 nM under setting [2].
As to “GAAAAACAUGAGGAUCACCCAUGUAAGGAUAUGCUGAAAAAACACUGGAAACAGUGCAGCAGAAGGUACAAAAG”, the “apparent Kd” value under setting [3] came to 65.1 nM and the “apparent Kd” value under setting [4] stood at 103 nM.
The matching figures for “AAUUAUUCAGGAGGAUAUCCCAGGACAUGAGGAUCACCCAUGUUCGGGUUGCCCUCAUGAACGCCGGAGAAGGCCUGAACGAAU”: 13 nM and 17.1 nM.
As for “UUAUUUUUACAGAAGGUUUAAUAAUAUGUAUGAGAAGGAUAUGUAACAUGAGGAUCACCCAUGUUUUAUUUAUAUGAGGAUCAU”, the “apparent Kd” value under setting [4] came out at 9.31 nM.
As to “CUGGGUUAGGAGAAGGGCUAGAGUGUGAUAUAUUUGCCCGCGAGCACAUGAGGAUCACCCAUGUAGCAGGAUAUCCAAACCGGU”, the “apparent Kd” value came to 7.33 nM under setting [3] and 19.5 nM under setting [4].
Regarding “CGUUGUUAAGGAUAUGGACUCUUGAACAUGAGGAUCACCCAUGUGCGCGUGGUCUAAAUACCAGAAGGUGGCCGCC”, the “apparent Kd” value under setting [3] was determined as 31.7 nM and the “apparent Kd” value under setting [4] amounted to 29.3 nM.
As for “UGUAAGAUGCAGAAGGUGUUAGCUAGAGCUACGACAUGAGGAUCACCCAUGUACUAGAAACAGUACAAGGAUAUGCAUCUUACG”, the “apparent Kd” value under setting [1] stood at 17.5 nM and the “apparent Kd” value under setting [2] turned out to be 6.57 nM.
As for “UUUAAUAAGUAGAAGGACGGAGAGUAUGAAGUCGUAGGAUAUACAUAAGACAUGAGGAUCACCCAUGUGUGUAUUUUGGGUAUG”, the “apparent Kd” value came to 12.8 nM under setting [3] and 13.4 nM under setting [4].
Regarding “AAAUUCUGAGGAUAUCGAUGUUUGUACAUGAGGAUCACCCAUGUCCUUUUUAUUUUUUCUCGAGAAGGCAGUGUAU”, the “apparent Kd” value came out at 38.1 nM under setting [3] and 35.3 nM under setting [4].
Consider “GCCGAACAUGAGGAUCACCCAUGUCUGGGUAAUCAAGGAUAUGGGAAGGCUUUGCCAUGACCAGAAGGUGGUUAUC”, for which the “apparent Kd” value was determined as 209 nM under setting [1] and 23.1 nM under setting [2].
Take “ACAUGAGGAUCACCCAUGUUGAUAGUAGAAGGGACAGAGAAGUAGUAACAUGAGGAUCACCCAUGUCAGGAUAUGCGAAUUGGA”: the “apparent Kd” value under setting [1] was found to be 35.2 nM and the “apparent Kd” value under setting [2] is 30.1 nM.
With “AAAAAGUCAGGAUAUGGCAAAGGUCACGAAAGUGACAAAGGCUAGAAGGGACAUGAGGAUCACCCAUGUAAAAA”, the “apparent Kd” value by setting is: under setting [3], 29 nM; under setting [4], 32.4 nM.
Taken in the same sequence, the figures for “UGUGCACUAGGAUAUGCGUAAGCUGAUACGUCAGCAGGUCUACAUGAGGAUCACCCAUGUAGAAGGAGUGUACU” were 17.1 nM and 16.9 nM.
The matching figures for “AUAAACCUAGGAUAUACAUGAGGAUCACCCAUGUAAGGGCAAUGCCCAUGCUCCUCAUGUAGAAGGAGGAGCAG”: 21.8 nM and 25.5 nM.
Consider “GCGUUGAACGAGAAGGCCAAUACAUGAGGAUCACCCAUGUUAAGAUGUUUUGGAGGAUAUCGUACGCAUUCAAUAUUGCAACGC”, for which the “apparent Kd” value came to 7.63 nM under setting [3] and 9.47 nM under setting [4].
“GCCUCACAUGAGGAUCACCCAUGUCAGGAUAUAGGAGAUGGCAGAAAUCCUACCAUCGCUAGAAGGGACUGGCA”: the “apparent Kd” value runs as follows: under setting [3], 43.4 nM; under setting [4], 76.4 nM.
Taken in the same sequence, the figures for “AGGAAGUGAGGAUAUGCAGUGGCCUGUAGACGCAAGCACUUGUAGAAGGCACAUGAGGAUCACCCAUGUUUAAA” were 35.8 nM and 34.2 nM.
On to “CAAUUGGCACAGAAGGGUGACAUGAGGAUCACCCAUGUAGCGUGGUACUCAGGAGGAACCACGCCACAGGAUAUGUGCCGGCAC”, for which the “apparent Kd” value is, setting by setting: under setting [1], 44.5 nM; under setting [2], 123 nM.
In the case of “GUGUACGGAGGAUAUAUAUGGGCAGCAUACGCUGCAGCUUCACAUGAGGAUCACCCAUGUAGAAGGCUGUGCAC”, the “apparent Kd” value stood at 22.4 nM under setting [3] and 129 nM under setting [4].
In the case of “UUAAUGUGAGGAUAUCAGGUGUGAUAGAGUAAUGGUAAAUCUGAGAAGGCACAUGAGGAUCACCCAUGUUCUUC”, the “apparent Kd” value runs as follows: under setting [3], 23 nM; under setting [4], 33.8 nM.
For the sequence “UGGAUCAUCGGAGGAUAUCAUGUAUAUACAUGAGGAUCACCCAUGUCGAUGGAGACAUCGGAGAUUGAGAAGGCCGAUGAUCCU”, the “apparent Kd” value is 910 nM under setting [1] and 30.5 nM under setting [2].
Turning to “GAUCCGUCUGUUAGGAUAUGCUUUGGGCUUCCGCAGUAGAAGGAACAUGAGGAUCACCCAUGUCCGAUGCCGUC”, the “apparent Kd” value stood at 33.4 nM under setting [3] and 43 nM under setting [4].
The matching figures for “AUGCUUCACACAGGAUAUACAUGAGGAUCACCCAUGUGUCCUCCGUAAUUGACACCAAUUACGCUGUAGAAGGGUGUGAAGCAU”: 258 nM and 188 nM.
Take “GUGAGUAGUCAGGAUAUGCUGUACAAAAGUACAGCAGAAGGGAUUACAUGAGGAUCACCCAUGUUUACCUCAUG”: the “apparent Kd” value turned out to be 574 nM under setting [3] and 884 nM under setting [4].
Turning to “UGCGUACAAGCAAACAUGAGGAUCACCCAUGUGGUCUUAUGCGAGGAUAUCGGGAAGGAGGAUUCCGAGAAGGUGCGGUGAGCC”, the “apparent Kd” value under setting [1] turned out to be 31.4 nM and the “apparent Kd” value under setting [2] turned out to be 26.5 nM.
For “UAUAUAUAGUAAGGAUAUGUAUAUACUUUAUAAACAGAAGGUACUGACAUGAGGAUCACCCAUGUUUUAGUGUGGGCAUGUAGA”, the “apparent Kd” value by setting is: under setting [3], 75.9 nM; under setting [4], 102 nM.
Taken in the same sequence, the figures for “AGUCGGCGAGGAUAUACAUGAGGAUCACCCAUGUGUGAUCCUAGACCUGUAGGUCCAUGUAGAAGGCGCUGACA” were 19.6 nM and 23.6 nM.
In the case of “UUGGACGUCGUAGGUUAUGUAGGAUAUUCCUACAUGAGGAUCACCCAUGUUGACAUGGAAGAAGGACAGAAGGACGAUGUCCAU”, the “apparent Kd” value was 205 nM under setting [1] and 3.92 nM under setting [2].
Turning to “AAAAAGUCAGGAUAUGUAGCAAAAGGUGAUCAAAAAAAGCUACAGAAGGGACAUGAGGAUCACCCAUGUAAAAA”, the “apparent Kd” value under setting [3] came to 262 nM and the “apparent Kd” value under setting [4] is 336 nM.
Consider “CAAAGUGGAGGAUAUACAUGAGGAUCACCCAUGUAAGGACAAUAAAUAAGAAGAAGAAGUAGAAGGCCACUCAA”, for which the “apparent Kd” value reads like this: under setting [3], 31.1 nM; under setting [4], 41.6 nM.
Taken in the same sequence, the figures for “AACGAUCUAGGAUAUACAUGAGGAUCACCCAUGUAAGAGCUCAAACCGAGCUCCCUCUGUAGAAGGAGGUCAAA” were 54.5 nM and 45.9 nM.
Turning to “UCUGGUCAAGGAUAUGCGUAAUGUGUUACGGCACGAGGUCUACAUGAGGAUCACCCAUGUAGAAGGUGAUCAGA”, the “apparent Kd” value was 18 nM under setting [3] and 17.9 nM under setting [4].
Take “AAGAAGUGAGGAUAUACAUGAACGAAAAAAAAAAAGAGCAUGUAGAAGGCACAUGAGGAUCACCCAUGUCAAAA”: the “apparent Kd” value reads like this: under setting [3], 28.5 nM; under setting [4], 27.3 nM.
As to “CCUCGACAUGAGGAUCACCCAUGUUAGGAUAUGGGAGCGGGAAUUUGAGUAUUCGUACCCAGAAGGAACAGUUA”, the “apparent Kd” value runs as follows: under setting [3], 42.6 nM; under setting [4], 96 nM.
Taken in the same sequence, the figures for “CUGUUUAAAGUGAGGAUAUGAACCUAGAACCAGGAUUAGAAGGCACAUGAGGAUCACCCAUGUGGUUGGUUGGG” were 16.6 nM and 16.7 nM.
The matching figures for “UUCCGGCGUGUAGGAUAUGGAUCCGAUUAGGAUCCAGAAGGACAUGAGGAUCACCCAUGUACAUGUAAACAGUCAUCACCGGAG”: 7.36 nM and 11.4 nM.
As to “GGAUAGGACAGAGGAUAUACGGGCUAGAGAUACUAGCAAAAUUUCCUCACAUGAGGAUCACCCAUGUAGAAGGCUGUCCUAUCG”, the “apparent Kd” value by setting is: under setting [3], 70.1 nM; under setting [4], 864 nM.
Taken in the same sequence, the figures for “CUUGUGUUAGGAUAUGCGUUUCCGGUGCGUCACUGGAUCUGGCAGAAGGGACAUGAGGAUCACCCAUGUUUGGC” were 38.7 nM and 31 nM.
Consider “CGCGAACAGGCUAACAUGAGGAUCACCCAUGUGGACUCAUGGUAGGAUAUCGGGAAGGAGGAAACCGAGAAGGGCCGGUGAGCA”, for which the “apparent Kd” value reads like this: under setting [1], 218 nM; under setting [2], 38.9 nM.
The matching figures for “UGCACAUGAGGAUCACCCAUGUAUUGUUCGGUUAAUAGAAGUGAGGAUAUGCUUAAAAUAAGGUAGCAGAAGGCACUGGGUUCA”: 27.8 nM and 29.6 nM.
Consider “AAUUAGUGAGGAUAUUUUAACAGUGGCAGUAGCCAGUGCAUGAAGAAGGCACAUGAGGAUCACCCAUGUUAUAA”, for which the “apparent Kd” value under setting [3] is 101 nM and the “apparent Kd” value under setting [4] turned out to be 91.5 nM.
As for “GCUCGAUGCGCUGAGCACAUGAGGAUCACCCAUGUAAAAUGUCAGGAUAUUUACGUGCUUUAUGUAGAGAAGGGACUAUCGAGC”, the “apparent Kd” value came out at 60.5 nM under setting [1] and 24.1 nM under setting [2].
Turning to “GGUGGGUUGCUGCCGGCACAUGAGGAUCACCCAUGUUUUGGGAAGGAUAUGGUACCUUUUUGGUGCCAGAAGGUCCCGUUGGUG”, the “apparent Kd” value under setting [1] came to 733 nM and the “apparent Kd” value under setting [2] amounted to 1000 nM.
Turning to “UUAUUAUAUGUAGGAUAUGCAUAUUGUUGUUAUGCAGAAGGACAUGAGGAUCACCCAUGUGUAUUAUUGUUAUAUAUUAUAUAU”, the “apparent Kd” value reads like this: under setting [3], 21.5 nM; under setting [4], 31.2 nM.
